Data from PubChem BioAssay AID492985 (Sanford-Burnham Center for Chemical Genomics, 2010).
pEC50: −log10 of the molar value.

The compounds below were run against Apelin receptor (Homo sapiens) (UniProt P35414) (assay: APJ receptor agonists, beta-arrestin recruitment, SAR follow-up, cell-based, CHO-K1 AGTRL-1, PathHunter luminescence, set 3 (AID 492985)).
In short: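 System – CHO-K1 APJ β-arrestin reporter cells · Dosing – compound dose-response series with DMSO equalised across wells · Times – compound exposure 90 min at 25 °C, detection reagent 60 min · Detection – luminescence from β-gal fragment complementation upon β-arrestin recruitment · Control set – apelin-13 reference wells, 30 nM as dispensed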

Sequence of Apelin receptor (Homo sapiens) (P35414 whole entry, looked up, the tested form may be a part): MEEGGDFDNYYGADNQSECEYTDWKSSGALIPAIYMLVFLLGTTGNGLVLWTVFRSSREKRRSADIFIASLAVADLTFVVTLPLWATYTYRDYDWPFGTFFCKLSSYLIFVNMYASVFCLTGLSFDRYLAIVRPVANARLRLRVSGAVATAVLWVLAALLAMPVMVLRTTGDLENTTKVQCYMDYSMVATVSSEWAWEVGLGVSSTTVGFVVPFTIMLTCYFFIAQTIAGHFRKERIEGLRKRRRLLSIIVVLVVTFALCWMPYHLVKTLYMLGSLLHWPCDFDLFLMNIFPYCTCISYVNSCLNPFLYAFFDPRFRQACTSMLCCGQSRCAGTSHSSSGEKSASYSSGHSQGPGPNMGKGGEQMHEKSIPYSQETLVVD

pEC50 | Compound
5.25 | CC1=CC(=O)C(C(C)C)=C/C1=N/OS(=O)(=O)c1ccc(C(C)C)cc1
5.45 | CC1=CC(=O)C(C(C)C)=C/C1=N/OS(=O)(=O)c1ccc(C#N)cc1
5.15 | CC1=CC(=O)C(C(C)C)=C/C1=N/OS(=O)(=O)c1ccc(F)cc1
